The values below come from ChEMBL document CHEMBL1933018 (Bioorg Med Chem Lett, 2012).

pIC50, pKi: −log10 of the molar value.

The target in data set [1] is T1, Corticotropin-releasing factor receptor 1 (Homo sapiens, UniProt P34998).
T1 sequence (P34998 whole entry): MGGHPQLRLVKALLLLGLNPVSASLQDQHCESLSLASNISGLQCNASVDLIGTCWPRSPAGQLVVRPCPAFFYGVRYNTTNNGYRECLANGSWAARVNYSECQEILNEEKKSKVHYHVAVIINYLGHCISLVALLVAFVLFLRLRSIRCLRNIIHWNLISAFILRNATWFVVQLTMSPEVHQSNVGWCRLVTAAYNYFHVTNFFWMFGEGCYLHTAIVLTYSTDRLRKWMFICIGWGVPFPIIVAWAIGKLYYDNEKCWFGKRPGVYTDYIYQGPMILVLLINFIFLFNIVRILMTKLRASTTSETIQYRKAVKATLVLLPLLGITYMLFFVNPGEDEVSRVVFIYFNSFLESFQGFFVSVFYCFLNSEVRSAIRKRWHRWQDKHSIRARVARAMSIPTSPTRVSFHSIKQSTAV
Put plainly: Antagonist activity at human recombinant CRF1 receptor expressed in CHO cells by cAMP assay. In kind it is functional, cell-based. Put shortly:
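CHO cells stably expressing recombinant human CRF-1 were grown in DMEM:F12 (1:1) with 10% FBS, 400 µg/ml Geneticin and 1% Glutamax at 37 °C, 5% CO2 to 70% confluence. 10,000 cells/well in PBS with 500 µM IBMX (final) were stimulated with hCRF (108 nM final) plus test compound. cAMP was read by HitHunter cAMP II kit. Compounds were tested repeatedly over a 0.5-log serial dilution series.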

Data set [2] can be described thus: Intrinsic clearance in liver microsomes. In kind it is ADME, Microsome. Conditions: read-out: CLH.
The target in data set [3] is T2, Progesterone receptor (Homo sapiens, UniProt P06401).
T2 sequence (P06401 whole entry): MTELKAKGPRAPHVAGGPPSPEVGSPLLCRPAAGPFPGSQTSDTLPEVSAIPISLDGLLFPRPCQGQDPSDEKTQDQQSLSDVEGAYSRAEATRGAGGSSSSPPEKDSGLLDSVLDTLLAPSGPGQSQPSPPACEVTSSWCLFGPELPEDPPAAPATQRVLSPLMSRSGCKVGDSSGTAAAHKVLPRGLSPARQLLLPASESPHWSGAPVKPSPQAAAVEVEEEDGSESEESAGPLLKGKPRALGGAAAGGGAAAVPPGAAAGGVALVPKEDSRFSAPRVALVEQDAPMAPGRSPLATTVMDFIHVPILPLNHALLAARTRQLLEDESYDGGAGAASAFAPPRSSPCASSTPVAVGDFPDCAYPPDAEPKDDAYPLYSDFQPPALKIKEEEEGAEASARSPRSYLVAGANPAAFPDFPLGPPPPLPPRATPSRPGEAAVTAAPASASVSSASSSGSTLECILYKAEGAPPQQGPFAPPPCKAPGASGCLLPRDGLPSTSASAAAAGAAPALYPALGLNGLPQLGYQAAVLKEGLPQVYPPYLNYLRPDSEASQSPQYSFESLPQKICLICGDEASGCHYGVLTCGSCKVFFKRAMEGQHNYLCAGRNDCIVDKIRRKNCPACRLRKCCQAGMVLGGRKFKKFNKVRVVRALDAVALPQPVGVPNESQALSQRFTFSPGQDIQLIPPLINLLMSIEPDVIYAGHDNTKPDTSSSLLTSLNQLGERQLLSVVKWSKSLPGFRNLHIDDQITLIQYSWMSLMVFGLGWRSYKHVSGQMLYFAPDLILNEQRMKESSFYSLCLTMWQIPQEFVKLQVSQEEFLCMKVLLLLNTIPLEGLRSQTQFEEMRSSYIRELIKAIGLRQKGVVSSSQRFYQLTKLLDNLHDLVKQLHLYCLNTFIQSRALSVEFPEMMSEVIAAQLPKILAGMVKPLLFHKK
The data set is described as follows: Antagonist activity at progesterone receptor. In kind it is functional.

Regarding `CCCCN(CC)c1nc(C)nc2c1c(C)c(C)n2-c1c(C)cc(C)cc1C` [ANTALARMIN], the pKi in data set [1] is 7.49.

On to `CC#C[C@]1(O)CC[C@H]2[C@@H]3CCC4=CC(=O)CCC4=C3[C@@](Cl)(c3cc(Cl)c(N(C)C)c(Cl)c3)C[C@@]21C`, for which the microsomal CLint in data set [2] was determined as 76 µL/min/mg. In data set [3], this compound gave a negative logarithm of the IC50 (pIC50) of 6.11.

As for `CCCCN(CC)c1nc(C)nc2c1c(C)c(C=O)n2-c1c(C)cc(C)cc1C`, the pKi in data set [1] was 7.28.

The compound `CC#C[C@]1(O)CC[C@H]2[C@@H]3CCC4=CC(=O)CCC4=C3C(c3ccc(N(C)C)cc3)=C[C@@]21C` showed a pIC50 in data set [3] of 6.51.

With `CCCCN(CC)c1nc(C)nc2c1c(C)c(COC)n2-c1c(C)cc(C)cc1C`, the pKi in data set [1] is 7.96.

Take `CCCCN(CC)c1nc(C)nc2c1c(C)c(CO)n2-c1c(C)cc(C)cc1C`: in data set [1], the pKi was 8.22.

As to `CC#C[C@]1(O)CC[C@H]2[C@@H]3CCC4=CC(=O)CCC4=C3[C@@H](c3ccc(N(C)C)cc3)C[C@@]21C` [MIFEPRISTONE], in data set [2], the microsomal CLint stood at 92.5 µL/min/mg.

On to `CC#C[C@]1(O)CC[C@H]2[C@@H]3CCC(=O)C(CCC(=O)O)=C3[C@@H](c3ccc(N(C)C=O)cc3)C[C@@]21C`, for which the pIC50 in data set [3] is 6.37.

As for `CC#C[C@]1(O)CC[C@H]2[C@@H]3CCC4=CC(=O)CCC4=C3[C@@H](c3ccc(N(C)C=O)cc3)C[C@@]21C`, the microsomal CLint in data set [2] was 81 µL/min/mg. The pIC50 in data set [3] was 8.00.
